Results published in ChEMBL document CHEMBL1123417, “New structure-activity relationships of the quinolone antibacterials using the target enzyme. The development and application of a DNA gyrase assay” (J Med Chem, 1986).
Converted amounts (≈) assume the structure as drawn.

Test system: Staphylococcus aureus
Assay: Antibacterial activity against Staphylococcus aureus (H228)
Details: not given

| MIC [µg/mL] | Structure (SMILES) |
| --- | --- |
| 0.2 (≈ 0.593 µM) | CCn1cc(C(=O)O)c(=O)c2cc(F)c(N3CCSCC3)nc21 |
| 100 (≈ 330 µM) | CCn1cc(C(=O)O)c(=O)c2c(N)nc(N3CCCC3)nc21 |
| 12.5 (≈ 34.5 µM) | CCn1cc(C(=O)O)c(=O)c2cc(F)c(N3CCN(CCN)CC3)cc21 |
| 50 (≈ 191 µM) | CCn1cc(C(=O)O)c(=O)c2ccc(/C=N/O)nc21 |

Test system: Escherichia coli
Assay: Antibacterial activity against Escherichia coli (H560)
Details: not given

| MIC [µg/mL] | Structure (SMILES) |
| --- | --- |
| 1.6 (≈ 4.74 µM) | CCn1cc(C(=O)O)c(=O)c2cc(F)c(N3CCSCC3)nc21 |
| 100 (≈ 330 µM) | CCn1cc(C(=O)O)c(=O)c2c(N)nc(N3CCCC3)nc21 |
| 25 (≈ 69 µM) | CCn1cc(C(=O)O)c(=O)c2cc(F)c(N3CCN(CCN)CC3)cc21 |
| > 100 | CCn1cc(C(=O)O)c(=O)c2ccc(/C=N/O)nc21 |

Molecular target: DNA gyrase (Escherichia coli) (UniProt P0AES6+P0AES4)
Assay: not given
Details: not given

| gyrase cleavage conc [µg/mL] | Structure (SMILES) |
| --- | --- |
| 38 | CCn1cc(C(=O)O)c(=O)c2cnc(N3CCCC3)nc21 [PIROMIDIC ACID] |
| 43 | CCn1nc(C(=O)O)c(=O)c2cc3c(cc21)OCO3 [CINOXACIN] |
| 50 | CCn1cc(C(=O)O)c(=O)c2cnc(N3CCNCC3)nc21 [PIPEMIDIC ACID] |
| 2.5 | CN1CCN(c2c(F)cc3c(=O)c(C(=O)O)cn(CCF)c3c2F)CC1 [FLEROXACIN] |
| 5 | CCn1cc(C(=O)O)c(=O)c2cc(F)c(N3CCNCC3)nc21 [ENOXACIN] |
| 18 | CCn1cc(C(=O)O)c(=O)c2cc(F)c(N3CCSCC3)nc21 |
| 100 | CCn1cc(C(=O)O)c(=O)c2c(N)nc(N3CCCC3)nc21 |
| 10 | CCn1cc(C(=O)O)c(=O)c2cc(F)c(N3CCN(CCN)CC3)cc21 |
| 100 | CCn1cc(C(=O)O)c(=O)c2ccc(/C=N/O)nc21 |

| Structure (SMILES) | gyrase cleavage conc [µg/mL] |
| --- | --- |
| CCn1cc(C(=O)O)c(=O)c2cc3c(cc21)OCO3 [OXOLINIC ACID] | 10 |

Test system: Escherichia coli
Assay: Antibacterial activity against Escherichia coli (vogel)
Details: not given

| MIC [µg/mL] | Structure (SMILES) |
| --- | --- |
| 1.6 (≈ 4.74 µM) | CCn1cc(C(=O)O)c(=O)c2cc(F)c(N3CCSCC3)nc21 |
| 100 (≈ 330 µM) | CCn1cc(C(=O)O)c(=O)c2c(N)nc(N3CCCC3)nc21 |
| 25 (≈ 69 µM) | CCn1cc(C(=O)O)c(=O)c2cc(F)c(N3CCN(CCN)CC3)cc21 |
| 12.5 (≈ 47.8 µM) | CCn1cc(C(=O)O)c(=O)c2ccc(/C=N/O)nc21 |

Test system: Pseudomonas aeruginosa
Assay: Antibacterial activity against Pseudomonas aeruginosa (UI-18)
Details: not given

| MIC [µg/mL] | Structure (SMILES) |
| --- | --- |
| 6.3 (≈ 18.7 µM) | CCn1cc(C(=O)O)c(=O)c2cc(F)c(N3CCSCC3)nc21 |
| > 100 | CCn1cc(C(=O)O)c(=O)c2c(N)nc(N3CCCC3)nc21 |
| 50 (≈ 138 µM) | CCn1cc(C(=O)O)c(=O)c2cc(F)c(N3CCN(CCN)CC3)cc21 |
| 100 (≈ 383 µM) | CCn1cc(C(=O)O)c(=O)c2ccc(/C=N/O)nc21 |

Molecular target: DNA gyrase (Escherichia coli, UniProt P0AES4+P0AES6)
Assay: Inhibitory concentration in supercoiling inhibition Escherichia coli DNA gyrase assay
Assay type: protein-complex assay
Details: read-out: I50 (converted)
How it was run: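 Gyrase A and B subunits purified from E. coli H560, each titrated to fully supercoil relaxed Col E1 plasmid (~0.3 μg/mL). Drug in 0.1 N KOH, 40 min at 30 °C, then ATP for 10 min. SDS/proteinase K quench, 1% agarose gel, ethidium stain. Serial dilutions start at 200 μg/mL. I50 is the mean of the initial-inhibition and 100%-inhibition concentrations.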

| IC50 [µM] | Structure (SMILES) |
| --- | --- |
| > 347 | CCn1cc(C(=O)O)c(=O)c2cnc(N3CCCC3)nc21 [PIROMIDIC ACID] |
| > 381 | CCn1nc(C(=O)O)c(=O)c2cc3c(cc21)OCO3 [CINOXACIN] |
| > 330 | CCn1cc(C(=O)O)c(=O)c2cnc(N3CCNCC3)nc21 [PIPEMIDIC ACID] |
| 10.3 | CN1CCN(c2c(F)cc3c(=O)c(C(=O)O)cn(CCF)c3c2F)CC1 [FLEROXACIN] |
| 87.4 | CCn1cc(C(=O)O)c(=O)c2cc(F)c(N3CCNCC3)nc21 [ENOXACIN] |

| Structure (SMILES) | IC50 [µM] |
| --- | --- |
| CCn1cc(C(=O)O)c(=O)c2cc3c(cc21)OCO3 [OXOLINIC ACID] | 95.7 |

Test system: Streptococcus pneumoniae
Assay: Antibacterial activity against Streptococcus pneumoniae (SV-1)
Details: not given

| MIC [µg/mL] | Structure (SMILES) |
| --- | --- |
| 50 (≈ 148 µM) | CCn1cc(C(=O)O)c(=O)c2cc(F)c(N3CCSCC3)nc21 |
| 25 (≈ 82.4 µM) | CCn1cc(C(=O)O)c(=O)c2c(N)nc(N3CCCC3)nc21 |
| 50 (≈ 138 µM) | CCn1cc(C(=O)O)c(=O)c2cc(F)c(N3CCN(CCN)CC3)cc21 |
| 100 (≈ 383 µM) | CCn1cc(C(=O)O)c(=O)c2ccc(/C=N/O)nc21 |

Test system: Klebsiella pneumoniae
Assay: Antibacterial activity against Klebsiella pneumonia (MGH-2)
Details: not given

| MIC [µg/mL] | Structure (SMILES) |
| --- | --- |
| 3.1 (≈ 9.19 µM) | CCn1cc(C(=O)O)c(=O)c2cc(F)c(N3CCSCC3)nc21 |
| > 100 | CCn1cc(C(=O)O)c(=O)c2c(N)nc(N3CCCC3)nc21 |
| 50 (≈ 138 µM) | CCn1cc(C(=O)O)c(=O)c2cc(F)c(N3CCN(CCN)CC3)cc21 |
| 12.5 (≈ 47.8 µM) | CCn1cc(C(=O)O)c(=O)c2ccc(/C=N/O)nc21 |
